Experimental data published in ChEMBL document CHEMBL1156942, “Inhibitors of hepatitis C virus polymerase: synthesis and characterization of novel 2-oxy-6-fluoro-N-((S)-1-hydroxy-3-phenylpropan-2-yl)-benzamides” (Bioorg Med Chem Lett, 2010).
Activity calls are given as the source filed them. No cut-off for these calls is given here.

How the values were obtained:
Hepatitis C virus [1] = test: Inhibition of HCV Con1 NS5B polymerase; type: functional, Hepatitis C virus (isolate Con1); details: 1b
How it was run: (§1)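 The buffer is 20 mM HEPES pH 7.3, 7.5 mM DTT, 10 mM MgCl2, 60 mM NaCl, RNasin, BSA, GTP/ATP/UTP, and CTP supplemented to 20 nM. It uses 100 nM heteropolymer RNA template and 0.25 mM trinucleotide initiator. Incubation is 2 h at room temperature, then stopped with EDTA, and filter-bound label is counted. IC50 comes from 10 twofold dilutions in duplicate, averaged over two separate weighings.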

Hepatitis C virus [2] = test: Selectivity ratio of IC50 for HCV Con1 NS5B polymerase G554D mutant to IC50 for HCV 1b Con1 NS5B polymerase; type: functional, Hepacivirus hominis, isolate Con1
Hepatitis C virus [3] = test: Inhibition of HCV Con1 NS5B polymerase M414T mutant; type: functional, Hepacivirus hominis; details: isolate Con1
How it was run: (§2)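 Mutant Con1 NS5B (Δ21) at 30 nM was run in a de novo initiation assay with 100 nM heteropolymer RNA template and 0.25 mM trinucleotide initiator. Incubation: RT, 2 h, stopped with EDTA. Read-out: filter-bound label. IC50 from 10 twofold dilutions in duplicate; means of duplicates on two weighings.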

[4] = system: Hepatitis C virus genotype 2; test: Inhibition of HCV genotype 2 NS5B polymerase up to 200 uM
Hepatitis C virus [5] = test: Inhibition of HCV Con1 NS5B polymerase C316N mutant; type: functional, Hepacivirus hominis; details: isolate Con1; how it was run: as §2
[6] = system: Hepatitis C virus genotype 3; test: Inhibition of HCV genotype 3 NS5B polymerase up to 200 uM
Hepatitis C virus [7] = test: Selectivity ratio of IC50 for HCV Con1 NS5B polymerase C316Y mutant to IC50 for HCV 1b Con1 NS5B polymerase; type: functional, Hepacivirus hominis, isolate Con1
Hepatitis C virus [8] = test: Selectivity ratio of IC50 for HCV Con1 NS5B polymerase M414T mutant to IC50 for HCV 1b Con1 NS5B polymerase; type: functional, Hepacivirus hominis, isolate Con1
Hepatitis C virus [9] = test: Inhibition of HCV Con1 NS5B polymerase C316Y mutant; type: functional, Hepacivirus hominis; details: isolate Con1; how it was run: as §2
Hepatitis C virus [10] = test: Inhibition of HCV 1a NS5B polymerase; type: functional, Hepatitis C virus subtype 1a; how it was run: as §1
Hepatitis C virus [11] = test: Inhibition of HCV Con1 NS5B polymerase G554D mutant; type: functional, Hepacivirus hominis; details: isolate Con1; how it was run: as §2
[12] = system: Hepatitis C virus genotype 4; test: Inhibition of HCV genotype 4 NS5B polymerase up to 200 uM

Compound | IC50 (Hepatitis C virus [1]) [µM] | other results
O=C(COc1cccc(F)c1C(=O)N1CCC(c2ccccc2)C1)N[C@H](CO)Cc1ccccc1 (stereo partly specified) | 10 | 
CCCCN(CC)C(=O)c1c(F)cccc1OCC(=O)N[C@H](CO)Cc1ccccc1 | 0.47 | 
O=C(COc1cccc(F)c1C(=O)N1CCCC1Cc1ccccn1)N[C@H](CO)Cc1ccccc1 (stereo partly specified) | > 20 | 
CCN(CCOC)C(=O)c1c(F)cccc1OCC(=O)N[C@H](CO)Cc1ccccc1 | 8 | 
CCOc1cc(CCNC(=O)c2c(F)cccc2OCC(=O)N[C@H](CO)Cc2ccccc2)ccc1OC | > 20 | 
O=C(COc1cccc(F)c1C(=O)N1CCCCCC1)N[C@H](CO)Cc1ccccc1 | 2.6 | 
CC(C)(C)CCNC(=O)c1c(F)cccc1OCC(=O)N[C@H](CO)Cc1ccccc1 | > 20 | 
CCCN(CCOC)C(=O)c1c(F)cccc1OCC(=O)N[C@H](CO)Cc1ccccc1 | 17 | 
CCCN(CC1CC1)C(=O)c1c(F)cccc1OCC(=O)N[C@H](CO)Cc1ccccc1 | 2.6 | 
O=C(COc1cccc(F)c1C(=O)NCCC1CCCCC1)N[C@H](CO)Cc1ccccc1 | > 20 | 
CCN(C(=O)c1c(F)cccc1OCC(=O)N[C@H](CO)Cc1ccccc1)C(C)C | 7 | 
O=C(COc1cccc(F)c1C(=O)N1CCCCC1)N[C@H](CO)Cc1ccccc1 | > 20 | 
COC(=O)[C@@H](Cc1ccccc1)N(C)C(=O)c1c(F)cccc1OCC(=O)N[C@H](CO)Cc1ccccc1 | 4.3 | 
CC(C)CCN(C)C(=O)c1c(F)cccc1OCC(=O)N[C@H](CO)Cc1ccccc1 | 0.47 | 
O=C(COc1cccc(F)c1C(=O)NCCc1ccccc1)N[C@H](CO)Cc1ccccc1 | > 20 | 
O=C(COc1cccc(F)c1C(=O)NCCC1=CCCCC1)N[C@H](CO)Cc1ccccc1 | 4.3 | 
O=C(COc1cccc(F)c1C(=O)N1CCCC1C1CCCCC1)N[C@H](CO)Cc1ccccc1 (stereo partly specified) | 4 | 
COC[C@@H]1CCCN1C(=O)c1c(F)cccc1OCC(=O)N[C@H](CO)Cc1ccccc1 | 7.7 | 
CC(C)CCNC(=O)c1c(F)cccc1OCC(=O)N[C@H](CO)Cc1ccccc1 | > 20 | 
CCCCN(C)C(=O)c1c(F)cccc1OCC(=O)N[C@H](CO)Cc1ccccc1 |  | Ratio IC50 (Hepatitis C virus [2]): 150; IC50 (Hepatitis C virus [3]): 10 µM; inhibition [4]: inactive; IC50 (Hepatitis C virus [5]): 0.9 µM; inhibition [6]: inactive; Ratio IC50 (Hepatitis C virus [7]): 100; Ratio IC50 (Hepatitis C virus [8]): 10; IC50 (Hepatitis C virus [9]): 90 µM; IC50 (Hepatitis C virus [10]): 43 µM; IC50 (Hepatitis C virus [11]): 120 µM; inhibition [12]: inactive
CCCN(C)C(=O)c1c(F)cccc1OCC(=O)N[C@H](CO)Cc1ccccc1 | 6 | 
O=C(COc1cccc(F)c1C(=O)N1CCCC1)N[C@H](CO)Cc1ccccc1 | > 20 | 
CNC(=O)c1c(-c2ccc(F)cc2)oc2cc(N(CCO)S(C)(=O)=O)c(C3CC3)cc12 [NESBUVIR] |  | IC50 (Hepatitis C virus [3]): 0.06 µM; IC50 (Hepatitis C virus [5]): 0.12 µM; IC50 (Hepatitis C virus [9]): 2 µM; IC50 (Hepatitis C virus [10]): 0.04 µM; IC50 (Hepatitis C virus [11]): 0.05 µM
O=C(COc1cccc(F)c1C(=O)N[C@H](CO)Cc1ccccc1)NCCC1=CCCCC1 | > 20 | 
CC(C)(C)CC[C@@]1(C)CC(C2=NS(=O)(=O)c3cc(NS(C)(=O)=O)ccc3N2)=C(O)c2ccccc21 |  | IC50 (Hepatitis C virus [3]): 0.004 µM; IC50 (Hepatitis C virus [5]): 0.004 µM; IC50 (Hepatitis C virus [9]): 0.008 µM; IC50 (Hepatitis C virus [10]): 0.003 µM; IC50 (Hepatitis C virus [11]): 0.3 µM
COCCN(C(=O)c1c(F)cccc1OCC(=O)N[C@H](CO)Cc1ccccc1)C(C)C | 6 | 
CCN(CC)C(=O)c1c(F)cccc1OCC(=O)N[C@H](CO)Cc1ccccc1 | 6 | 
COC[C@H](Cc1ccccc1)NC(=O)COc1cccc(F)c1C(=O)NCCC1=CCCCC1 | > 20 | 
CCCN(CC)C(=O)c1c(F)cccc1OCC(=O)N[C@H](CO)Cc1ccccc1 | 2.3 | 

Further lines, with some results ahead:

IC50 (Hepatitis C virus [1]) [µM] | Compound | other results
20 | COC[C@H]1CCCN1C(=O)c1c(F)cccc1OCC(=O)N[C@H](CO)Cc1ccccc1 | 
0.43 | C[C@H](c1ccccc1)N(C)C(=O)c1c(F)cccc1OCC(=O)N[C@H](CO)Cc1ccccc1 | 
1.9 | O=C(COc1cccc(F)c1C(=O)N1CCCC1c1cccc(Cl)c1)N[C@H](CO)Cc1ccccc1 (stereo partly specified) | 
2.7 | CCCN(CCC)C(=O)c1c(F)cccc1OCC(=O)N[C@H](CO)Cc1ccccc1 | 
2.2 | C=CCN(CC=C)C(=O)c1c(F)cccc1OCC(=O)N[C@H](CO)Cc1ccccc1 | 
> 20 | C[S+]([O-])CCNC(=O)c1c(F)cccc1OCC(=O)N[C@H](CO)Cc1ccccc1 (stereo partly specified) | 
> 20 | CCCCNC(=O)c1c(F)cccc1OCC(=O)N[C@H](CO)Cc1ccccc1 | 
> 20 | COCCNC(=O)c1c(F)cccc1OCC(=O)N[C@H](CO)Cc1ccccc1 | 
> 20 | O=C(COc1cccc(F)c1C(=O)NCCCCO)N[C@H](CO)Cc1ccccc1 | 
> 20 | CCOCCN(CCOCC)C(=O)c1c(F)cccc1OCC(=O)N[C@H](CO)Cc1ccccc1 | 
> 20 | O=C(COc1cccc(F)c1C(=O)NCCC1=CCCCC1)N[C@@H](CO)Cc1ccccc1 | 
20 | CN(CCc1ccccc1)C(=O)c1c(F)cccc1OCC(=O)N[C@H](CO)Cc1ccccc1 | 
4.6 | COC(=O)[C@H](c1ccccc1)N(C)C(=O)c1c(F)cccc1OCC(=O)N[C@H](CO)Cc1ccccc1 | 
2.3 | CC1CCN(C(=O)c2c(F)cccc2OCC(=O)N[C@H](CO)Cc2ccccc2)CC1 | 
